In ChEMBL document CHEMBL1800027, “Imidazolopiperazines: hit to lead optimization of new antimalarial agents” (J Med Chem, 2011):
Each block holds one molecule with its values, some of them ahead of it.

Key:
in vitro [1] = settings: mouse, microsomes
Plasmodium berghei [2] = assay: Antimalarial activity against GFP-tagged Plasmodium berghei ANKA infected in NMRI mouse assessed as mouse survival at 100 mg/kg, po administered as single dose 24 hrs post infection measured on day 30 post infection
Cytochrome P450 2C9 = Cytochrome P450 2C9 (Homo sapiens, UniProt P11712); assay: Inhibition of CYP 2C9; assay type: ADME
Sequence of Cytochrome P450 2C9 (P11712 whole entry): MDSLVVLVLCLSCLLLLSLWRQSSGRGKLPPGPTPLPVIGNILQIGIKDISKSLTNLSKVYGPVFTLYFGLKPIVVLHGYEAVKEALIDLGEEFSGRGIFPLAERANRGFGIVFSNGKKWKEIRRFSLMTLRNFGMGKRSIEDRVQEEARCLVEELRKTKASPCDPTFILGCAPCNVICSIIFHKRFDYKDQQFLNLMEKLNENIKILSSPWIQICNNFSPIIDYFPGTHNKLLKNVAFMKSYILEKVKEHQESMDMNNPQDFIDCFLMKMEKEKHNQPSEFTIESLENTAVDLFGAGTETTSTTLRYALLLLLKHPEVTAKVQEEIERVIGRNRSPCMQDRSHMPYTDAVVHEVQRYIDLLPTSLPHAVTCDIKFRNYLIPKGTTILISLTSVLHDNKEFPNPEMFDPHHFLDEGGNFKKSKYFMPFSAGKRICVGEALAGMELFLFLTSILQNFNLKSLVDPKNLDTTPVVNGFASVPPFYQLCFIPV

Plasmodium berghei [3] = assay: Antimalarial activity against GFP-tagged Plasmodium berghei ANKA infected in NMRI mouse assessed as reduction in parasitemia at 30 mg/kg, po administered as single dose 24 hrs post infection measured 72 hrs post infection; assay type: functional; parameters: scale not given: the % may be the effect or the level left
Mus musculus [4] = assay: Cmax in male BALB/c mouse at 20 mg/kg, po by LC/MS/MS analysis; assay type: ADME, organism-based; parameters: dose 20 mg/kg, route oral; settings: in vivo
Summary of the method: (§1)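 Male Balb/c mice, n = 3 per group, given 20 mg/kg orally at 8 mL/kg. Vehicle 2.5 mg/mL in 75% PEG300/25% DSW, filtered. Six serial retro-orbital blood samples up to 24 h, heparinized plasma. Plasma extracted with acetonitrile/methanol (3:1) plus internal standard; LC/MS/MS quantitation by positive ESI MRM. Noncompartmental analysis; values normalized to 30 mg/kg. F = (AUCpo·dose iv)/(AUCiv·dose po).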

[5] = target: Voltage-gated inwardly rectifying potassium channel KCNH2 (Homo sapiens, UniProt Q12809)
Sequence of Voltage-gated inwardly rectifying potassium channel KCNH2 (Q12809 whole entry): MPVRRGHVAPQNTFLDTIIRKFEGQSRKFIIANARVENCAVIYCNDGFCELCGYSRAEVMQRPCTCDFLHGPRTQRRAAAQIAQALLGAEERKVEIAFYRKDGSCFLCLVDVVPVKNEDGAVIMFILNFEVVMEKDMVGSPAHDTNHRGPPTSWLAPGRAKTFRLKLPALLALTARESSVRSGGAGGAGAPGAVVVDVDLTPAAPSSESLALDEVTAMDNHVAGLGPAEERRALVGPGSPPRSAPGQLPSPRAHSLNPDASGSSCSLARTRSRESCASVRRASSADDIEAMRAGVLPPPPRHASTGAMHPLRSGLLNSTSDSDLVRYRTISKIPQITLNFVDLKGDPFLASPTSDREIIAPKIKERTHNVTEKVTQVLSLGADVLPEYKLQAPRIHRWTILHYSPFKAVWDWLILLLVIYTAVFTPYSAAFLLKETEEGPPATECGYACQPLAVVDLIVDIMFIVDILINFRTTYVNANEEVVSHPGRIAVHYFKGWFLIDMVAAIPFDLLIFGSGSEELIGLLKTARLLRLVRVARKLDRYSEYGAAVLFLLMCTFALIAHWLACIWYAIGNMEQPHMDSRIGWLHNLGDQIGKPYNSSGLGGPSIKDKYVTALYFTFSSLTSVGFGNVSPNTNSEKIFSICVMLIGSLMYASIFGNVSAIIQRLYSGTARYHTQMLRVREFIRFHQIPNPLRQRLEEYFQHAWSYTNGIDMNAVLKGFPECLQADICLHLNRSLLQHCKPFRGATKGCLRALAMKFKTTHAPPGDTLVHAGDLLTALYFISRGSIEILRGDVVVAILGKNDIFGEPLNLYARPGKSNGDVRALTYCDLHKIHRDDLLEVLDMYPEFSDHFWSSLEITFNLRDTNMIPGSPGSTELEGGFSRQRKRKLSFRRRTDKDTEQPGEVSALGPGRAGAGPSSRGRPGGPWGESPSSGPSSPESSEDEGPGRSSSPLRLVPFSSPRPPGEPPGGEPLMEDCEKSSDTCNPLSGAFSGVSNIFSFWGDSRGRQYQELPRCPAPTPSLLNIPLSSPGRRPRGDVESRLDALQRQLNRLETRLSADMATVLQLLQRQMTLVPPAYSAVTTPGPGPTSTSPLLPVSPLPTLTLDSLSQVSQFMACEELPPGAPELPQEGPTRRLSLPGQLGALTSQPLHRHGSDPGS

in vitro [6] = settings: human, Caco-2
[7] = Half-life in male BALB/c mouse at 5 mg/kg, iv by LC/MS/MS analysis; assay type: ADME, organism-based; parameters: dose 5 mg/kg, route intravenous; settings: in vivo
Summary of the method: (§2)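 Male Balb/c mice, n = 3 per group, dosed iv via lateral tail vein at 5 mg/kg and 2 mL/kg. Vehicle 2.5 mg/mL in 75% PEG300/25% DSW, filtered. Six serial retro-orbital blood samples up to 24 h, heparinized plasma. Plasma extracted with acetonitrile/methanol (3:1) plus internal standard for LC/MS/MS (positive ESI, MRM). Noncompartmental analysis.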

Cytochrome P450 2C19 = Cytochrome P450 2C19 (Homo sapiens, UniProt P33261); assay: Inhibition of CYP 2C19; assay type: ADME
Sequence of Cytochrome P450 2C19 (P33261 whole entry): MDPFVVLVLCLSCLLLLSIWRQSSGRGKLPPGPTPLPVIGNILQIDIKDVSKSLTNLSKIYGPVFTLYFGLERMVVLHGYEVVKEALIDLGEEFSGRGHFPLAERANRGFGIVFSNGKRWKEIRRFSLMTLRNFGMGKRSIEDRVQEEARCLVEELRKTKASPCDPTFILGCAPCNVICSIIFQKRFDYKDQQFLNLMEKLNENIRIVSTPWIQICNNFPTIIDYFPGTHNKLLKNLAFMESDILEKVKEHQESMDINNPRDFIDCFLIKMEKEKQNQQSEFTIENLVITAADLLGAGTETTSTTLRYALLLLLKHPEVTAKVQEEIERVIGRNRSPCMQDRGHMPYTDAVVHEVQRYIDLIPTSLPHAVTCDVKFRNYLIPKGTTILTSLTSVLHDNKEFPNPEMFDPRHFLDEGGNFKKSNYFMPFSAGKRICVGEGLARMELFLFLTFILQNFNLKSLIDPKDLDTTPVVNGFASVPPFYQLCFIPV

[8] = AUC (0 to infinity) in male BALB/c mouse at 5 mg/kg, iv by LC/MS/MS analysis; assay type: ADME, organism-based; parameters: time infinity, dose 5 mg/kg, route intravenous; settings: plasma
Summary of the method: as §2

[9] = Genotoxicity in micronucleus assessed as arrest at cytokinesis stage by micronucleus assay
[10] = Selectivity index, ratio TC50 for human HeLa cells to IC50 for Plasmodium falciparum; assay type: functional
[11] = Cytotoxicity against mouse BAF3 cells; assay type: cell-based; settings: read-out: TC50 (the source's name)
[12] = Cytotoxicity against human Hep2 cells; assay type: cell-based; settings: HEp-2 cells, read-out: TC50 (the source's name)
[13] = Ratio of drug level in blood to plasma of female CD1 mouse; assay type: ADME; settings: blood and plasma
Cytochrome P450 3A4 = Cytochrome P450 3A4 (Homo sapiens, UniProt P08684); assay: Inhibition of CYP 3A4; assay type: ADME
Sequence of Cytochrome P450 3A4 (P08684 whole entry): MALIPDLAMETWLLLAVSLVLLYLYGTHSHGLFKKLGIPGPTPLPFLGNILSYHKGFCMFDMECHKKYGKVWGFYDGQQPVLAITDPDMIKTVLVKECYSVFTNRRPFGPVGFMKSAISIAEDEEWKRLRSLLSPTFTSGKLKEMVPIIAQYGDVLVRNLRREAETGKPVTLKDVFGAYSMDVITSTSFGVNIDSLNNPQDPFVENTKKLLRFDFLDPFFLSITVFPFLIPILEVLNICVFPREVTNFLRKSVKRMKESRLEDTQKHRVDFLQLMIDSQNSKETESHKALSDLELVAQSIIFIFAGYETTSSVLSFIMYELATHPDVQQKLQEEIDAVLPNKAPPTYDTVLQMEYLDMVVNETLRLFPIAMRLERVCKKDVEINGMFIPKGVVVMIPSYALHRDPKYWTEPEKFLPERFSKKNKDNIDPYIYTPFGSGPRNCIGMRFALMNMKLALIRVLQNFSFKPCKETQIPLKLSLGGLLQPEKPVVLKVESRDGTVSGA

[14] = Ratio of drug level in blood to plasma of male BALB/c mouse; assay type: ADME; settings: blood and plasma
[15] = Selectivity index, ratio TC50 for CHO cells to IC50 for Plasmodium falciparum; assay type: functional
[16] = Oral bioavailability in male BALB/c mouse at 20 mg/kg by LC/MS/MS analysis; assay type: ADME, organism-based; settings: in vivo
Summary of the method: as §1

[17] = Selectivity index, ratio TC50 for human Hep2 cells to IC50 for Plasmodium falciparum; assay type: functional, HEp-2
Salmonella typhimurium = assay: Genotoxicity in Salmonella Typhimurium by Ames test; assay type: toxicity, organism-based; settings: salmonella enterica subsp. enterica serovar typhimurium
[18] = Cytotoxicity against human 293T cells; assay type: cell-based; settings: HEK-293T cells, read-out: TC50 (the source's name)
[19] = Selectivity index, ratio TC50 for human 293T cells to IC50 for Plasmodium falciparum; assay type: functional
[20] = Cytotoxicity against human HeLa cells; assay type: cell-based; settings: read-out: TC50 (the source's name)
Cytochrome P450 2D6 = Cytochrome P450 2D6 (Homo sapiens, UniProt P10635); assay: Inhibition of CYP 2D6; assay type: ADME
Sequence of Cytochrome P450 2D6 (P10635 whole entry): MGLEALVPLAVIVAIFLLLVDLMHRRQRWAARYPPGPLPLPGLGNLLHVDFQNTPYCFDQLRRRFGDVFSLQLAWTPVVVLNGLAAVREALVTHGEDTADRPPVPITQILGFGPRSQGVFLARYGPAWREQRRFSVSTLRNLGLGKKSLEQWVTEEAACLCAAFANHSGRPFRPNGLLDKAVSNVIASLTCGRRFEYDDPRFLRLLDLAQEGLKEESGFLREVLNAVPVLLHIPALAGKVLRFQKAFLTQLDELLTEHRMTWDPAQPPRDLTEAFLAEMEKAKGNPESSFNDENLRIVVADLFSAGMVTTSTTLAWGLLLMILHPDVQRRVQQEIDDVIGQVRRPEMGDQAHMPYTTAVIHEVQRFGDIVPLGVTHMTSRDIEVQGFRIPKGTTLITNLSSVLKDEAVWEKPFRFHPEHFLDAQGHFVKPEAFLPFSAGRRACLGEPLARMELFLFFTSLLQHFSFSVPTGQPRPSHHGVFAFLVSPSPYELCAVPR

[21] = pampa
[22] = Cytotoxicity against Cricetulus griseus CHO cells; assay type: cell-based; settings: chinese hamster, read-out: TC50 (the source's name)
Plasmodium falciparum [23] = assay: Antimalarial activity against Plasmodium falciparum 3D7 infected in human erythrocytes assessed as decrease in parasitemia after 72 hrs; assay type: functional, organism-based; settings: 3D7, 72 h
Mus musculus [24] = assay: AUC (0 to infinity) in male BALB/c mouse at 20 mg/kg, po by LC/MS/MS analysis; assay type: ADME, organism-based, Plasma; parameters: time infinity, dose 20 mg/kg, route oral; settings: in vivo
Summary of the method: as §1

in vitro [25] = settings: human, Caco-2; remark: listed apart in the source
Plasmodium falciparum [26] = assay: Antimalarial activity against Plasmodium falciparum W2 infected in human erythrocytes assessed as decrease in parasitemia after 72 hrs; assay type: functional, organism-based; settings: W2, 72 h
[27] = Volume of distribution in male BALB/c mouse at 5 mg/kg, iv by LC/MS/MS analysis; assay type: ADME, organism-based; parameters: dose 5 mg/kg, route intravenous; settings: in vivo
Summary of the method: as §2

[28] = Clearance in male BALB/c mouse at 5 mg/kg, iv by LC/MS/MS analysis; assay type: ADME, organism-based; parameters: dose 5 mg/kg, route intravenous; settings: in vivo
Summary of the method: as §2

[29] = Half life in male BALB/c mouse at 20 mg/kg, po by LC/MS/MS analysis; assay type: ADME, organism-based; parameters: dose 20 mg/kg, route oral; settings: in vivo
Summary of the method: as §1

[30] = Tmax in male BALB/c mouse at 20 mg/kg, po by LC/MS/MS analysis; assay type: ADME, organism-based; parameters: dose 20 mg/kg, route oral; settings: in vivo
Summary of the method: as §1

Cytochrome P450 1A2 = target: T1, Cytochrome P450 1A2 (Homo sapiens, UniProt P05177); assay: Inhibition of CYP 1A2; assay type: ADME
T1 sequence (P05177 whole entry): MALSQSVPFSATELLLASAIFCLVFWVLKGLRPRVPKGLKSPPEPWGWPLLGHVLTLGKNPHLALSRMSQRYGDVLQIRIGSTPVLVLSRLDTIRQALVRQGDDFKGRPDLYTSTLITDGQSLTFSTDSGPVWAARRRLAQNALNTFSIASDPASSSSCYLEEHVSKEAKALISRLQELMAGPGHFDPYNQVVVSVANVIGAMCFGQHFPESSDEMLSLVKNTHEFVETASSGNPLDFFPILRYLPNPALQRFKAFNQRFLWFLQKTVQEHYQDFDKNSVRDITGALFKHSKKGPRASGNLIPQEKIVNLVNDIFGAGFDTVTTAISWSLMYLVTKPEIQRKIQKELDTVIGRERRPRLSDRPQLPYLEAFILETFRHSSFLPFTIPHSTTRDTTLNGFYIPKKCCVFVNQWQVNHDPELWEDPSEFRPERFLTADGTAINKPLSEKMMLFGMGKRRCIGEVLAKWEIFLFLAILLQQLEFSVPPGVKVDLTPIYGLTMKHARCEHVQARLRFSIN

Plasmodium berghei [31] = assay: Antimalarial activity against GFP-tagged Plasmodium berghei ANKA infected in NMRI mouse assessed as mouse survival at 30 mg/kg, po QD administered 24 hrs post infection for 3 days measured on day 30 post infection; assay type: functional
[32] = Cytotoxicity against human HuH7 cells; assay type: cell-based; settings: Huh-7 cells, read-out: TC50 (the source's name)
in vitro [33] = settings: rat, microsomes
Plasmodium berghei [34] = assay: Antimalarial activity against GFP-tagged Plasmodium berghei ANKA infected in NMRI mouse assessed as mouse survival at 30 mg/kg, po administered as single dose 24 hrs post infection measured 72 hrs post infection
[35] = Selectivity index, ratio TC50 for human HuH7 cells to IC50 for Plasmodium falciparum; assay type: functional, Huh-7
in vitro [36] = settings: human, microsomes
[37] = Selectivity index, ratio TC50 for mouse BAF3 cells to IC50 for Plasmodium falciparum; assay type: functional
[38] = Cmax in po dosed mouse; assay type: ADME, organism-based; parameters: route oral; settings: in vivo
[39] = Aqueous solubility of the compound at pH 6.8; assay type: physicochemical; settings: buffer

Structure (SMILES): CC(C)(N)C(=O)N1CCn2c(nc(-c3ccc(F)cc3)c2Nc2ccc(F)c(F)c2)C1
hepatic extraction ratio (in vitro [1]): 0.17
Survival (Plasmodium berghei [2]): 17 days
IC50 (Cytochrome P450 2C9): > 8.9 µM
Activity (Plasmodium berghei [3]): 99.4%
Cmax (Mus musculus [4]): 1940 nM
IC50 [5]: 4.8 µM
Papp A→B (in vitro [6]): 0.14 ×10⁻⁶ cm/s
half-life [7]: 7.7 h
IC50 (Cytochrome P450 2C19): > 8.9 µM
AUC(0-inf) [8]: 7 µM·h
Activity [9]: Non-toxic
Selectivity Index [10]: >100
CC50 [11]: > 12 µM
CC50 [12]: > 12 µM
blood plasma ratio [13]: > 1
IC50 (Cytochrome P450 3A4): > 8.9 µM
blood plasma ratio [14]: > 1
Selectivity Index [15]: >100
bioavailability [16]: 76%
Selectivity Index [17]: >100
Activity (Salmonella typhimurium): Non-toxic
CC50 [18]: > 12 µM
Selectivity Index [19]: >100
CC50 [20]: > 12 µM
IC50 (Cytochrome P450 2D6): > 8.9 µM
permeability [21]: 86%
CC50 [22]: > 12 µM
IC50 (Plasmodium falciparum [23]): 0.044 µM
AUC (Mus musculus [24]): 31.758 µM·h
Papp B→A (in vitro [25]): 1.03 ×10⁻⁶ cm/s
IC50 (Plasmodium falciparum [26]): 0.036 µM
Vd [27]: 14 L/kg
clearance [28]: 27.7 mL/min/kg
half-life [29]: 7.7 h
Tmax [30]: 1.67 h
IC50 (Cytochrome P450 1A2): > 8.9 µM
Survival (Plasmodium berghei [31]): 17.7 days
CC50 [32]: > 12 µM
hepatic extraction ratio (in vitro [33]): 0.12
Survival (Plasmodium berghei [34]): 7.7 days
Selectivity Index [35]: >100
hepatic extraction ratio (in vitro [36]): 0.39
Selectivity Index [37]: >100

IC50 (Cytochrome P450 2C9): > 10 µM
Cmax [38]: 320 nM
IC50 (Cytochrome P450 2C19): > 10 µM
IC50 (Cytochrome P450 3A4): > 10 µM
IC50 (Cytochrome P450 2D6): > 10 µM
solubility [39]: > 175 µM
IC50 (Plasmodium falciparum [23]): 0.063 µM
IC50 (Plasmodium falciparum [26]): 0.097 µM
IC50 (Cytochrome P450 1A2): > 10 µM
Structure (SMILES): NCC(=O)N1CCn2c(nc(-c3ccccc3)c2Nc2ccc3c(c2)OCO3)C1
IC50 [5]: 19 µM
Selectivity Index [10]: >20
CC50 [32]: > 10 µM
Selectivity Index [35]: >20
